Positions count from the first letter of the chain named. Calls of active or inactive are those of the source. The rule behind the calls is not given here.
Legend:
Escherichia coli [1] = assay: Inhibition of recombinant Escherichia coli N-terminal His-tagged rhomboid protease GlpG expressed in Escherichia coli C43(DE3) cells at 250 uM using gurken as substrate preincubated for 30 mins followed by substrate addition measured after 90 mins by SDS-PAGE analysis
Escherichia coli [2] = assay: (§1) Reversible inhibition of recombinant Escherichia coli N-terminal His-tagged rhomboid protease GlpG expressed in Escherichia coli C43(DE3) cells assessed as recovery of enzyme activity at 10 uM using KSp76 as substrate preincubated for 1 hr followed by substrate addition measured over 120 mins by rapid dilution based fluorescence assay
Summary of the method: (§2)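 Rapid-dilution recovery. Inhibitor preincubated 1 h with 0.4 µM GlpG in 20 mM HEPES-NaOH pH 7.4, 150 mM NaCl, 0.05% DDM, then diluted 100-fold into buffer with 10 µM KSp76. Fluorescence (ex 553/em 583) monitored continuously for 120 min.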

[3] = Inhibition of recombinant Escherichia coli N-terminal His-tagged rhomboid protease GlpG expressed in Escherichia coli C43(DE3) cells using KSp53 as substrate incubated for 1 hr followed by substrate addition by fluorescence assay; details: in the assay text read “KSp35” for “KSp53”
Summary of the method: (§3)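 Started with 10 µM quenched fluorogenic peptide (KSp35 or KSp76). Fluorescence normalized to DMSO and plotted against log concentration; apparent IC50 from nonlinear regression.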

Bos taurus = species on record: Bos taurus; assay: Inhibition of bovine pancreas trypsin at 10 uM using Z-Gly-Gly-Argaminomethylcoumarin as substrate preincubated for 30 mins followed by substrate addition measured at 1 min time interval for 5 mins by fluorescence assay
Summary of the method: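 Compound or DMSO preincubated with 10 nM bovine pancreatic trypsin in PBS for 30 min at 30°C. Started with Z-Gly-Gly-Arg-AMC (1 mM stock). AMC fluorescence (ex 340/em 440) read every 1 min for 5 min. Initial slope gives velocity; % activity = V inhibitor/V DMSO × 100.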

Escherichia coli [4] = assay: Binding affinity to wild type recombinant Escherichia coli rhomboid protease GlpG expressed in Escherichia coli C43(DE3) cells by electrospray mass spectrometric analysis
Summary of the method: (§4)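 GlpG (wild type or rhomboid mutants) expressed in E. coli C43(DE3) and purified, then reacted in vitro with compound or vehicle. Covalent adduct detected by electrospray mass spectrometry as an added peak with the expected mass shift over free enzyme. Two independent experiments.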

[5] = molecular target: T1, Cathepsin G (Homo sapiens) (UniProt P08311); assay: Inhibition of human neutrophil cathepsin G at 10 uM using N-Succinyl-Ala-Ala-Pro-Phe-p-nitroanilide as substrate preincubated for 30 mins followed by substrate addition measured at 1 min time interval for 5 mins by fluorescence assay; details: in the assay text read “absorbance assay” for “fluorescence assay”
T1 sequence (whole entry): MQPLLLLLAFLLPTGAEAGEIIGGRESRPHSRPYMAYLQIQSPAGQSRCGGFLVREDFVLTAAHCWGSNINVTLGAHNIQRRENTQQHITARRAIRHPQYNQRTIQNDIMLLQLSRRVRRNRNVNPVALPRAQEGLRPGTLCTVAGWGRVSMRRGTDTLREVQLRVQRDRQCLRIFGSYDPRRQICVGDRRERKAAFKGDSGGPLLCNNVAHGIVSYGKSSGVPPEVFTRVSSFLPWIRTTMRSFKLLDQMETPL
Summary of the method: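 Compound or DMSO preincubated with 200 nM human neutrophil cathepsin G for 30 min at 37°C in 100 mM HEPES, 500 mM NaCl, pH 7.4. Started with Suc-AAPF-pNA (2 mM stock). Absorbance at 410 nm read every 1 min for 5 min. Initial slope gives velocity; % activity relative to DMSO.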

[6] = molecular target: Chymotrypsinogen A (Bos taurus) (UniProt P00766); assay: Inhibition of bovine alpha-chymotrypsin at 250 uM using N-Succinyl-Ala-AlaPro-Phe-p-nitroanilide as substrate incubated for 30 mins followed by substrate addition measured over 5 mins by spectroscopic method
[7] = molecular target: T2, Neutrophil elastase (Homo sapiens) (UniProt P08246); assay: Inhibition of human neutrophil elastase at 10 uM using N-Methoxysuccinyl-Ala-Ala-Pro-Val-p-nitroanilid as substrate preincubated for 20 mins followed by substrate addition measured at 1 min time interval for 5 mins by fluorescence assay
T2 sequence (whole entry): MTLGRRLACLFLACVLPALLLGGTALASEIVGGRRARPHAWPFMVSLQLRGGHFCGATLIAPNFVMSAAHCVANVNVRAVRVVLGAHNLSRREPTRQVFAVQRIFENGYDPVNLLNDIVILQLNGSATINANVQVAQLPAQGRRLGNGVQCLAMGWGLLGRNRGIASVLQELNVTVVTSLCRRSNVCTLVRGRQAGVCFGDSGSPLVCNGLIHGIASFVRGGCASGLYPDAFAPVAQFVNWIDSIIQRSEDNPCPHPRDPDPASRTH

Chymotrypsinogen A = Chymotrypsinogen A (Bos taurus, UniProt P00766); assay: Inhibition of bovine pancreas alpha-chymotrypsin using KSp21 as substrate preincubated for 30 mins followed by substrate addition measured after 50 to 60 mins by fluorescence assay
Escherichia coli [8] = assay: as §1, with “50” for “10”; summary of the method: as §2
[9] = molecular target: T3, Rhomboid protease GlpG (Escherichia coli (strain K12)) (UniProt P09391); assay: Binding affinity to recombinant Escherichia coli rhomboid protease GlpG His150 mutant expressed in Escherichia coli C43(DE3) cells by electrospray mass spectrometric analysis; summary of the method: as §4
T3 sequence (whole entry): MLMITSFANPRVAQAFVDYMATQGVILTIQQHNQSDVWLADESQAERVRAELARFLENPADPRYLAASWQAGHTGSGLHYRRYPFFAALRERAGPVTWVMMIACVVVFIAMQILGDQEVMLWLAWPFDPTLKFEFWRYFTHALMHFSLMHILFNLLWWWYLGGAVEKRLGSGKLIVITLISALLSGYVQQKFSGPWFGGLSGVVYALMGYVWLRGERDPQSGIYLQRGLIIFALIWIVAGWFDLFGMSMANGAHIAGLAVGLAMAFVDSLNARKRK

[10] = Inhibition of recombinant Escherichia coli N-terminal His-tagged rhomboid protease GlpG expressed in Escherichia coli C43(DE3) cells using KSp76 as substrate incubated for 1 hr followed by substrate addition by fluorescence assay; summary of the method: as §3
[11] = system: T4, Rhomboid protease GlpG (Escherichia coli (strain K12)), P09391 [S201T]; assay: Binding affinity to recombinant Escherichia coli rhomboid protease GlpG S201T mutant expressed in Escherichia coli C43(DE3) cells by electrospray mass spectrometric analysis; summary of the method: as §4
T4 sequence (whole entry): T3 sequence (whole entry) with S201T

[12] = system: T5, Rhomboid protease GlpG (Escherichia coli (strain K12)), P09391 [H254A]; assay: Binding affinity to recombinant Escherichia coli rhomboid protease GlpG H254A mutant expressed in Escherichia coli C43(DE3) cells by electrospray mass spectrometric analysis; summary of the method: as §4
T5 sequence (whole entry): T3 sequence (whole entry) with H254A

Escherichia coli [13] = assay: as §1, with “1” for “10”; summary of the method: as §2

With `O=c1oc(-c2ccc(F)cc2)nc2ccccc12` the inhibition (Escherichia coli [1]) was “inactive”.

In the case of `O=c1oc(/C=C/c2ccc(F)c(F)c2)nc2ccccc12`, the inhibition (Escherichia coli [1]) is reported as “inactive”.

With `O=c1oc(-c2ccco2)nc2ccccc12` the inhibition (Escherichia coli [1]) was “inactive”.

For `COc1oc(=O)c2cc(N)ccc2c1Cl`, the inhibition (Escherichia coli [2]) was “inactive”.

In the case of `O=c1oc(/C=C/c2ccccc2)nc2ccccc12`, the IC50 [3] is reported as 3.7 µM, the inhibition (Bos taurus) is reported as “inactive” and the Activity (Escherichia coli [4]) is reported as “Active”. The inhibition (Escherichia coli [1]) was “Active”, the inhibition [5] was “Active” and the inhibition [6] was “inactive”. The inhibition [7] was “inactive”.

For `O=c1oc(-c2ccccc2)nc2ccccc12`, the inhibition (Escherichia coli [1]) was “inactive”.

With `COc1ccc(-c2nc3ccccc3c(=O)o2)cc1` the inhibition (Escherichia coli [1]) was “inactive”.

In the case of `O=c1oc(Cl)c(Cl)c2ccccc12`, the inhibition (Bos taurus) is reported as “Active”, the inhibition [7] is reported as “Active” and the IC50 (Chymotrypsinogen A) is reported as 3.5 µM.

With `O=c1oc(/C=C/c2ccccc2Cl)nc2ccccc12` the inhibition (Escherichia coli [8]) was “Active”, the Activity [9] was “Active” and the IC50 [10] was 4.4 µM. For the same molecule, the inhibition (Bos taurus) was “inactive”, the Activity [11] was “inactive” and the Activity (Escherichia coli [4]) was “Active”. For the same molecule, the inhibition (Escherichia coli [1]) was “Active”, the inhibition [5] was “Active” and the inhibition [6] was “inactive”. The Activity [12] was “inactive” and the inhibition [7] was “inactive”.

In the case of `COc1ccc(/C=C/c2nc3ccccc3c(=O)o2)cc1`, the IC50 [3] is reported as 48 µM, the inhibition (Bos taurus) is reported as “inactive” and the inhibition (Escherichia coli [1]) is reported as “Active”. The inhibition [5] was “inactive” and the inhibition [7] was “inactive”.

In the case of `O=c1oc(-c2cccc(F)c2)nc2ccccc12`, the inhibition (Escherichia coli [1]) is reported as “inactive”.

For `O=c1oc(-c2cccc(Br)c2)nc2ccccc12`, the inhibition (Escherichia coli [1]) was “inactive”.

With `O=c1oc(-c2ccccc2F)nc2ccccc12` the inhibition (Escherichia coli [1]) was “inactive”.

With `O=C1CC(c2ccccc2)N1C(=O)Oc1ccccc1` (configuration not stated) the inhibition (Escherichia coli [13]) was “Active”.

In the case of `CCC(=O)Oc1c(/C=C/c2nc3ccccc3c(=O)o2)cccc1OC`, the inhibition (Escherichia coli [1]) is reported as “inactive”.

From ChEMBL document CHEMBL4184297, “Discovery and validation of 2-styryl substituted benzoxazin-4-ones as a novel scaffold for rhomboid protease inhibitors” (Bioorg Med Chem Lett, 2018)
